The source of these data is ChEMBL document CHEMBL1926584, “Pterocarpanquinones, aza-pterocarpanquinone and derivatives: synthesis, antineoplasic activity on human malignant cell lines and antileishmanial activity on Leishmania amazonensis” (Bioorg Med Chem, 2011).

For one assay, the system named is HCT-8. In words: Antineoplastic activity against human HCT8 cells after 72 hrs by MTT assay. Type of assay: functional, cell-based. Conditions: HCT-8, 72 h. The gist of the method: (§1)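 Tumour lines kept in RPMI 1640 with 10% FBS, 2 mM glutamine, penicillin/streptomycin, 37 °C, 5% CO2. Seeded at 10^5 cells/mL (adherent) or 3×10^5 cells/mL (leukemia). Compounds 0.1–25 µg/mL in DMSO 1%, 72 h. Vehicle controls got equal DMSO. MTT 0.5 mg/mL for 3 h, formazan dissolved in DMSO, absorbance at 595 nm. Doxorubicin 0.01–5 µg/mL as positive control.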
(In general: Tetrazolium dyes change colour on reduction, which living cells bring about.)

Assay [1] concerns MDA-MB-435. In words: Antineoplastic activity against human MDA-MB-435 cells after 72 hrs by MTT assay. Type of assay: functional, cell-based. The following applies: MDA-MB-435, 72 h. An outline of the steps: as §1
The next assay relates to SF-295. The assay is described as follows: Antineoplastic activity against human SF295 cells after 72 hrs by MTT assay. Type of assay: functional, cell-based. Conditions: SF-295, 72 h. The gist of the method: as §1
A further assay deals with HL-60. In words: Antineoplastic activity against human HL60 cells after 72 hrs by MTT assay. Type of assay: functional, cell-based. Conditions: HL-60, 72 h. The gist of the method: as §1
For the next assay, the system named is K562. The assay is described as follows: Antineoplastic activity against human K562 cells after 72 hrs by MTT assay. Conditions: K562, 72 h. Type of assay: functional, cell-based. The gist of the method: as §1
In assay [2] the test system is Leishmania amazonensis. The assay is described as follows: Antileishmanial activity against Leishmania amazonensis promastigotes after 72 hrs by MTT assay. Type of assay: functional, organism-based. An outline of the steps:
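Promastigotes grown at 26 °C in Schneider's medium with 10% FBS. Inoculum 1.0×10^6/ml, compounds 0–20 µM, 72 h at 26 °C. MTT (5 mg/mL solution) added for 2 h, then DMSO, OD at 570 nm. Pentamidine isethionate as reference. Experiments repeated at least three times; IC50 derived by software fitting.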

The test system of assay [3] is PBMC. The assay is described as follows: Selectivity index, ratio of IC50 for PHA activated human PBMC cells to IC50 for human K562 cells. Type of assay: functional.
The test system of assay [4] is PBMC. The assay is described as follows: Cytotoxicity against PHA activated human PBMC cells after 72 hrs by MTT assay. Type of assay: cell-based. The gist of the method:
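PBMC isolated from heparinized blood of healthy non-smoking donors (drug-free ≥15 days) by Ficoll-Hypaque density-gradient centrifugation. Plated at 3×10^5 cells/mL in RPMI 1640 with 20% FBS, glutamine and antibiotics, 37 °C, 5% CO2. Phytohemagglutinin (3%) added at start. After 24 h, compounds 0.1–25 µg/mL in DMSO 1% added for 72 h. MTT read-out at 595 nm.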

The subject of assay [5] is PBMC. The assay is described as follows: Selectivity index, ratio of IC50 for PHA activated human PBMC cells to IC50 for human HL60 cells. Type of assay: functional.
In assay [6] the test system is MDA-MB-435. The assay is described as follows: Ratio of doxorubicin IC50 to compound IC50 for human MDA-MB-435 cells. Type of assay: functional.
The test system of assay [7] is PBMC. In words: Selectivity index, ratio of IC50 for PHA activated human PBMC cells to IC50 for human SF295 cells. Type of assay: functional.
Assay [8] deals with PBMC. The assay is described as follows: Selectivity index, ratio of IC50 for PHA activated human PBMC cells to IC50 for human MDA-MB-435 cells. Type of assay: functional.
In assay [9] the test system is PBMC. The assay is described as follows: Selectivity index, ratio of IC50 for PHA activated human PBMC cells to IC50 for human HCT8 cells. Type of assay: functional.
The next assay concerns J774. In words: Cytotoxicity against mouse J774 cells after 72 hrs by MTT assay. Type of assay: cell-based. The following applies: J774, 72 h. The gist of the method:
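J774 murine macrophages (2×10^6 in 200 µL) incubated with a range of compound concentrations for 72 h at 37 °C/5% CO2. Viability by MTT. Pentamidine isethionate as reference. Experiments repeated at least three times.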

Assay [10] relates to Leishmania amazonensis. The assay is described as follows: Antileishmanial activity against Leishmania amazonensis amastigotes infected in BALB/c mouse peritoneal macrophages after 72 hrs by microscopy. Type of assay: functional, organism-based. An outline of the steps: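 Resident BALB/c peritoneal macrophages in RPMI, 2×10^6/mL, 1 h at 37 °C, 5% CO2. Infected with stationary-phase promastigotes at 3:1 parasite/macrophage for 3 h, then washed with PBS. Compounds 0–20 µM in duplicate for 72 h. Hematological stain and light microscopy, amastigotes counted in ≥100 macrophages. Pentamidine reference. Repeated at least three times.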

Structures are written as SMILES. pIC50: −log10 of the molar value.

With `c1ccc2c(c1)CC[C@@H]1c3ccccc3O[C@H]21`, the pIC50 in the assay on HCT-8, in the assay with MDA-MB-435 [1], with SF-295, in the assay on HL-60 and in the assay on K562 was less than 3.95 each time.
Turning to `O=C1C2=C(C(=O)c3ccccc31)[C@H]1Oc3ccccc3[C@H]1CO2` (racemic) [PTEROCARPANQUINONE], the pIC50 (usually −log10 of the IC50, conventionally taken in molar units) was 5.59 with HCT-8; 5.76 with Leishmania amazonensis [2]; 5.64 in the assay with MDA-MB-435 [1]; less than 4.70 with PBMC [4]; 5.44 in the assay with SF-295; 5.89 with HL-60. The pIC50 with J774 is 4.73; in the assay on Leishmania amazonensis [10] it was 5.84. For the same compound, the “Ratio IC50” value with PBMC [3] came to 12; with PBMC [5] it was 15.4; in the assay on MDA-MB-435 [6], 0.42; in the assay with PBMC [7] it was 5.5; with PBMC [8], 8.7; in the assay on PBMC [9] it was 7.7.
As to `O=C1C2=C(C(=O)c3ccccc31)[C@H]1Oc3ccc([N+](=O)[O-])cc3[C@H]1CO2` (racemic), the pIC50 with HCT-8 was 5.08; with Leishmania amazonensis [2] it was 5.97; in the assay on MDA-MB-435 [1], 4.76; in the assay with PBMC [4], 5.07; in the assay with SF-295, 5.05; with HL-60, 5.20. For the same compound, the pIC50 with J774 was 4.92; in the assay with Leishmania amazonensis [10], 5.73. Besides, the “Ratio IC50” value in the assay on PBMC [5] is 1.36; in the assay with PBMC [7], 0.96; in the assay on PBMC [8], 0.49; in the assay on PBMC [9] it was 1.06.
Take `COc1c2c(c(OC)c3ccccc13)[C@@H]1[C@H](CO2)c2ccccc2N1S(=O)(=O)c1ccc(C)cc1` (racemic): the pIC50 is less than 4.29 in the assay with HCT-8; less than 4.29 in the assay with MDA-MB-435 [1]; less than 4.29 in the assay on SF-295; less than 4.29 with HL-60; 4.33 with K562.
Take `c1ccc2c(c1)O[C@@H]1c3ccccc3OC[C@H]21`: the pIC50 in the assay with HCT-8, in the assay on MDA-MB-435 [1], in the assay with SF-295, with HL-60 and with K562 was less than 3.95 each time.
For the compound `COc1cccc2c1C(=O)c1c(O)c3c(c(O)c1C2=O)C[C@@](O)(C(=O)CO)C[C@@H]3O[C@H]1C[C@H](N)[C@H](O)[C@H](C)O1` [DOXORUBICIN], the pIC50 in the assay with HL-60 was 7.40; in the assay with K562, 5.78.
`N=C(N)c1ccc(OCCCCCOc2ccc(C(=N)N)cc2)cc1` [PENTAMIDINE]: the pIC50 with Leishmania amazonensis [2] was 5.66; with J774, 4.15; with Leishmania amazonensis [10], 5.82.
With `COc1ccc2c(c1)O[C@@H]1C3=C(OC[C@H]21)C(=O)c1ccccc1C3=O` (racemic), the pIC50 with HCT-8 was 4.98; in the assay with Leishmania amazonensis [2], 5.55; in the assay with MDA-MB-435 [1], 4.94; with PBMC [4], 5.11; in the assay with SF-295 it was 4.75; with HL-60 it was 5.46. Moreover, the results for the pIC50 in the assay on K562, in the assay with J774 and with Leishmania amazonensis [10] were 5.48, 4.31 and less than 4.70, respectively. The “Ratio IC50” value is on record as 9.4 in the assay with PBMC [3]; 2.22 in the assay on PBMC [5]; 0.44 in the assay on PBMC [7]; 0.68 in the assay with PBMC [8]; 0.75 in the assay with PBMC [9].
Regarding `COc1cc(C=O)cc2c1O[C@@H]1C3=C(OC[C@H]21)C(=O)c1ccccc1C3=O` (racemic), the pIC50 is 5.22 in the assay on HCT-8; 5.90 in the assay with Leishmania amazonensis [2]; 4.97 in the assay with MDA-MB-435 [1]; 5.22 in the assay on PBMC [4]; 5.13 in the assay with SF-295; 5.52 with HL-60. Further, the pIC50 with K562 is 4.87; with J774 it was 4.74; in the assay on Leishmania amazonensis [10], 5.90. The “Ratio IC50” value turned out to be 2 in the assay on PBMC [5], 0.8 in the assay with PBMC [7], 0.56 in the assay with PBMC [8] and 1 with PBMC [9].
For the compound `COc1c2c(c(OC)c3ccccc13)[C@H]1Oc3ccccc3[C@H]1CO2` (racemic), the pIC50 was 4.67 in the assay with HCT-8; 4.51 in the assay on MDA-MB-435 [1]; 4.65 in the assay with SF-295; 4.76 with HL-60; 4.87 in the assay with K562.
For `Cc1ccc(S(=O)(=O)N2c3ccccc3[C@H]3CCc4ccccc4[C@H]32)cc1`, the pIC50 in the assay on HCT-8 is 5.52; with Leishmania amazonensis [2], 5.31; with MDA-MB-435 [1], 6.30; in the assay on PBMC [4], 5.14; with SF-295, less than 4.20; in the assay on HL-60 it was 6.00. Moreover, the pIC50 with K562 was 5.72; in the assay on J774 it was 4.64; in the assay with Leishmania amazonensis [10], 5.67. Further, the “Ratio IC50” value in the assay with PBMC [5] worked out at 7.2; with PBMC [7] it was 0.11; with PBMC [8], 14.4; in the assay with PBMC [9] it was 2.4.
As to `Cc1ccc(S(=O)(=O)N2c3ccccc3[C@H]3COC4=C(C(=O)c5ccccc5C4=O)[C@H]32)cc1` (racemic), the pIC50 is 6.22 in the assay with HCT-8; 4.82 in the assay on Leishmania amazonensis [2]; 6.40 in the assay with MDA-MB-435 [1]; 4.64 in the assay with PBMC [4]; 5.41 with SF-295; 5.13 in the assay on HL-60. Further, the figures for the pIC50 in the assay on K562, in the assay with J774 and in the assay with Leishmania amazonensis [10] were 5.26, less than 4.00 and less than 4.70, respectively. Moreover, the “Ratio IC50” value in the assay on PBMC [3] is on record as 4.33; in the assay on PBMC [5] it was 3.12; in the assay on MDA-MB-435 [6], 2; in the assay with PBMC [7] it was 5.92; in the assay with PBMC [8] it was 57.7; in the assay on PBMC [9] it was 38.5.
For the compound `COC(=O)c1ccc2c(c1)[C@H]1COC3=C(C(=O)c4ccccc4C3=O)[C@H]1O2` (racemic), the pIC50 in the assay on HCT-8 was less than 4.89; with Leishmania amazonensis [2], 5.55; in the assay on MDA-MB-435 [1], less than 4.89; with SF-295 it was less than 4.89; with HL-60, 5.39; with K562, 5.10. Further, the values for the pIC50 in the assay with J774 and in the assay on Leishmania amazonensis [10] were 4.65 and 6.30, respectively.
Turning to `O=C1C2=C(OCC=C2)C(=O)c2ccccc21`, the pIC50 was 5.55 with HCT-8; 5.74 with MDA-MB-435 [1]; more than 5.85 in the assay on PBMC [4]; 5.64 with SF-295; 6.30 with HL-60. Moreover, the “Ratio IC50” value in the assay with PBMC [5] turned out to be 2.8; in the assay with PBMC [7], 0.6; in the assay with PBMC [8] it was 0.78; in the assay with PBMC [9] it was 0.5.
In the case of `Cc1ccc(S(=O)(=O)N2c3ccccc3[C@H]3COc4ccccc4[C@H]32)cc1`, the pIC50 was 5.05 with HCT-8; 5.30 in the assay on MDA-MB-435 [1]; 4.50 with SF-295; 5.21 with HL-60; 5.19 in the assay on K562.
